Molecules are shown by their SMILES.

Data set [1] is described as follows: Cytotoxicity against human MT4 cells assessed as cell viability by MTT assay. Type of data set: cell-based. Put shortly:
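Uninfected MT-4 cells scored for viability by MTT. […] Values are means of two to three independent experiments, each run in triplicate.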
A general note: Tetrazolium dyes change colour on reduction, which living cells bring about.

In data set [2] the test system is Human immunodeficiency virus 1. Nature of the data set: Antiviral activity against HIV1 NL4-3 infected in human […] cells assessed as protection against virus-induced cytopathic effect measured on day 5 post infection by MTT assay. The data set is classed as functional, cell-based. To be noted: Human immunodeficiency virus 1, NL4-3, 120 h. Put shortly: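 Values are means of two to three independent experiments, each run in triplicate. The lowest detectable concentration is reported where activity fell below the assay limit.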
On the technique in general: Protection from cytopathic effect is a common read-out in antiviral testing.

Data set [3] in a line: Selectivity index, ratio of CC50 for human MT4 cells to EC50 for HIV1 NL4-3 infected in human MT4 cells. Type of data set: toxicity, cell-based. Conditions: read-out: Ratio CC50/EC50. Summed up: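 SI computed as CC50/EC50, using the MTT-based CC50 in uninfected MT-4 cells and the MTT-based EC50 against HIV-1 NL4-3-induced cell death in MT-4 cells. Experiments were run in triplicate, two to three times.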

For data set [4], the system named is Human immunodeficiency virus 1. Briefly: Antiviral activity against HIV1 harboring reverse transcriptase K103N mutant infected in human […] cells assessed as protection against virus-induced cytopathic effect measured on day 5 post infection by MTT assay. The data set is classed as functional, cell-based. To be noted: Human immunodeficiency virus 1, 120 h.
In data set [5] the test system is Human immunodeficiency virus 1. Nature of the data set: Antiviral activity against HIV1 harboring reverse transcriptase Y181C mutant infected in human […] cells assessed as protection against virus-induced cytopathic effect measured on day 5 post infection by MTT assay. Conditions: Human immunodeficiency virus 1, 120 h. The data set is classed as functional, cell-based.

Data set [6] concerns Human immunodeficiency virus 1. Nature of the data set: Antiviral activity against HIV1 harboring reverse transcriptase Y188L mutant infected in human […] cells assessed as protection against virus-induced cytopathic effect measured on day 5 post infection by MTT assay. The data set is classed as functional, cell-based. Conditions: Human immunodeficiency virus 1, 120 h.
Data set [7] concerns Human immunodeficiency virus 1. Briefly: Antiviral activity against HIV1 harboring reverse transcriptase K103N /[…] double mutant infected in human […] cells assessed as protection against virus-induced cytopathic effect measured on day 5 post infection by MTT assay. The data set is classed as functional, cell-based. Conditions: Human immunodeficiency virus 1, 120 h.
Data set [8] has as its system Human immunodeficiency virus 1. Briefly: Ratio of EC50 for HIV-1 harboring reverse transcriptase K103N mutant infected in human MT4 cells to EC50 for HIV1 NL4-3 infected in human MT4 cells. Type of data set: functional. Summed up: (§1)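 Fold change calculated as EC50 against the stated resistant mutant HIV-1 strain divided by EC50 against wild-type NL4-3. Both EC50s come from MTT read-out of virus-induced death in MT-4 cells, mean of two to three independent experiments each in triplicate.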

Data set [9] concerns Human immunodeficiency virus 1. Nature of the data set: Ratio of EC50 for HIV-1 harboring reverse transcriptase Y181C mutant infected in human MT4 cells to EC50 for HIV1 NL4-3 infected in human MT4 cells. Type of data set: functional. Put shortly:
as §1

Data set [10] has as its system Human immunodeficiency virus 1. Nature of the data set: Ratio of EC50 for HIV-1 harboring reverse transcriptase Y188L mutant infected in human MT4 cells to EC50 for HIV1 NL4-3 infected in human MT4 cells. Type of data set: functional. Summed up: as §1
The test system of data set [11] is Human immunodeficiency virus 1. Nature of the data set: Ratio of EC50 for HIV-1 harboring reverse transcriptase K103N/[…] double mutant infected in human MT4 cells to EC50 for HIV1 NL4-3 infected in human MT4 cells. The data set is classed as functional. Summed up:
as §1

One may read the CC50 as the concentration that lowers cell viability or growth by half. For orientation: EC50 means the midpoint of the concentration-response curve. Regarding `Cc1cc(C)cc(S(=O)(=O)c2c(C(=O)NC(C)C(=O)NCc3ccccc3F)[nH]c3ccc(Cl)cc23)c1` (racemic), the 50% cytotoxic concentration (CC50) in [1] came to 23.3 µM. Also, the EC50 is 0.0006 µM in data set [2]; 0.026 µM in data set [4]; 0.093 µM in [5]; 4.24 µM in [6]; more than 23.3 µM in data set [7]. Moreover, the selectivity ratio in [3] was 23300. The “Ratio EC50” value in [8] is given as 43; in data set [9] it was 155; in data set [10], 7067; in data set [11], more than 38775.
As to `COc1cccc(F)c1CNC(=O)c1[nH]c2ccc(Cl)cc2c1S(=O)(=O)c1cc(C)cc(C)c1`, the CC50 in data set [1] was more than 49.9 µM. Also, the EC50 in data set [2] was 0.0006 µM; in data set [4], 0.0006 µM; in data set [5], 0.399 µM; in [7], 27.7 µM. Moreover, in data set [3], the selectivity ratio is more than 83200. Further, the “Ratio EC50” value is given as 1 in data set [8], 665 in data set [9] and 46243 in data set [11].
In the case of `Cc1ccnc2c1NC(=O)c1cccnc1N2C1CC1` [NEVIRAPINE], the CC50 in [1] is more than 18.8 µM. The EC50 in [2] was 0.112 µM; in [4], more than 3.76 µM; in [5], more than 3.76 µM; in [6], more than 3.76 µM; in data set [7], more than 3.76 µM.
For `Cc1cc(C)cc(S(=O)(=O)c2c(C(=O)NC(C)C(=O)NCCc3cccs3)[nH]c3ccc(Cl)cc23)c1` (racemic), the half-maximal cytotoxic concentration (CC50) in data set [1] is 9.5 µM. Further, the concentration giving a half-maximal response (EC50) in data set [2] is 0.0006 µM; in data set [4] it was 0.018 µM; in [5], 0.129 µM; in data set [6] it was more than 9.8 µM; in [7], more than 9.8 µM. In data set [3], the selectivity ratio was 52800. Further, the “Ratio EC50” value is 30 in data set [8], 215 in [9], more than 16336 in data set [10] and more than 16336 in data set [11].
In the case of `Cc1cc(C)cc(S(=O)(=O)c2c(C(=O)NCc3n[nH]c4ccccc34)[nH]c3ccc(Cl)cc23)c1`, the cytotoxic concentration (CC50) in data set [1] is more than 50.7 µM. In addition, the EC50 in data set [2] came to 0.0006 µM; in data set [4], 0.0006 µM; in data set [5] it was 0.0006 µM; in data set [6], 0.142 µM; in [7] it was 0.548 µM. Besides, the selectivity ratio in [3] is more than 84500. Moreover, the “Ratio EC50” value in [8] was 1; in [9] it was 1; in [10], 237; in [11], 913.
Consider `Cc1cc(C)cc(S(=O)(=O)c2c(C(=O)NCC(=O)NC(C)c3ccccc3F)[nH]c3ccc(Cl)cc23)c1` (racemic), for which, in data set [1], the CC50 was more than 23 µM. For the same molecule, the concentration for a half-maximal effect (EC50) in data set [2] was 0.0006 µM; in [4] it was 0.387 µM; in data set [5], 0.013 µM; in data set [6], 3.67 µM; in data set [7] it was more than 23 µM. Moreover, the selectivity ratio in data set [3] is more than 38300. In addition, the “Ratio EC50” value in data set [8] is given as 552; in [9], 19; in data set [10] it was 6118; in data set [11], more than 38345.
Consider `Cc1cc(C)cc(S(=O)(=O)c2c(C(=O)NC(C)c3cc(F)cc(F)c3)[nH]c3ccc(Cl)cc23)c1` (racemic), for which, in data set [1], the CC50 was more than 49.7 µM. Besides, the EC50 is 0.0006 µM in data set [2], 0.0012 µM in data set [4], 0.716 µM in data set [5] and more than 49.7 µM in data set [7]. Moreover, the selectivity ratio in [3] is more than 82800. For the same molecule, the “Ratio EC50” value in data set [8] is reported as 2; in data set [9] it was 1198; in [11], more than 82843.
Take `Cc1cc(C)cc(S(=O)(=O)c2c(C(=O)NC(C)C(=O)NCCn3c(C)cnc3[N+](=O)[O-])[nH]c3ccc(Cl)cc23)c1` (racemic): the CC50 in data set [1] stood at 16 µM. Further, the 50% effective concentration (EC50) amounted to 0.0002 µM in [2]; 0.17 µM in [4]; 0.17 µM in data set [5]; 4.77 µM in [6]; 5.28 µM in [7]. For the same molecule, in data set [3], the selectivity ratio was 94200. The “Ratio EC50” value in data set [8] worked out at 850; in [9], 850; in data set [10], 23850; in [11] it was 26405.
Consider `Cc1cc(C)cc(S(=O)(=O)c2c(C(=O)NCc3cccc(F)c3F)[nH]c3ccc(Cl)cc23)c1`, for which the half-maximal cytotoxic concentration (CC50) in data set [1] is more than 51.1 µM. Besides, the half-maximal effective concentration (EC50) in [2] is 0.0007 µM; in [4], 0.0007 µM; in [5], 0.002 µM; in [7], more than 51.1 µM. Further, the selectivity ratio in data set [3] is more than 73000. For the same molecule, the “Ratio EC50” value in data set [8] was 1; in data set [9] it was 2.9; in [11] it was more than 73046.
For `Cc1cc(C)cc(S(=O)(=O)c2c(C(=O)Nc3cc(C#N)ccn3)[nH]c3ccc(Cl)cc23)c1`, the 50% cytotoxic concentration (CC50) in data set [1] was more than 53.8 µM. Moreover, the concentration for a half-maximal effect (EC50) in [2] was 0.0006 µM; in data set [4], 0.0006 µM; in data set [5], 0.0022 µM; in data set [7], more than 53.8 µM. In addition, the selectivity ratio in data set [3] is more than 89600. In addition, the figures for the “Ratio EC50” value in [8], in data set [9] and in data set [11] were 1, 3.7 and more than 89622, respectively.
`Cc1cc(C)cc(S(=O)(=O)c2c(C(=O)NCC(=O)N[C@@H](C)c3ccncc3)[nH]c3ccc(Cl)cc23)c1`: the EC50 was determined as 0.0007 µM in [2]; 0.438 µM in [4]; 0.0025 µM in data set [5]; 3.05 µM in data set [6]; 4.63 µM in data set [7].
For the molecule `Cc1cc(C)cc(S(=O)(=O)c2c(C(=O)NC(CF)c3ccccc3)[nH]c3ccc(Cl)cc23)c1` (racemic), in data set [1], the CC50 was 49.2 µM. The concentration giving a half-maximal response (EC50) was determined as 0.0007 µM in data set [2], 0.0007 µM in [4], 0.082 µM in [5] and 27.3 µM in data set [7]. For the same molecule, the selectivity ratio in data set [3] is more than 70300. The “Ratio EC50” value in data set [8] was determined as 1; in data set [9], 117; in data set [11], 39030.
As to `Cc1cn([C@H]2C[C@H](N=[N+]=[N-])[C@@H](CO)O2)c(=O)[nH]c1=O` [ZIDOVUDINE], in data set [1], the 50% cytotoxic concentration (CC50) is more than 30.6 µM. For the same molecule, the half-maximal effective concentration (EC50) is 0.0037 µM in [2]; 0.016 µM in data set [4]; 0.006 µM in data set [5]; 0.033 µM in [6]; 0.016 µM in data set [7]. For the same molecule, the selectivity ratio in data set [3] was more than 8270. In addition, the “Ratio EC50” value in [8] was found to be 4.3; in data set [9], 1.6; in data set [10] it was 8.9.
On to `Cc1cc(C)cc(S(=O)(=O)c2c(C(=O)NCC(=O)NCc3ccncc3)[nH]c3ccc(Cl)cc23)c1`, for which the 50% cytotoxic concentration (CC50) in data set [1] was more than 48.9 µM. The 50% effective concentration (EC50) is 0.0002 µM in data set [2]; 0.19 µM in data set [4]; 0.02 µM in data set [5]; 1.4 µM in data set [6]; 6.09 µM in [7]. The selectivity ratio in data set [3] was more than 245000. Also, the “Ratio EC50” value amounted to 100 in data set [9] and 30430 in [11].
As to `Cc1cc(C)cc(S(=O)(=O)c2c(C(=O)NC(c3ccc(Cl)cc3)C3CC3)[nH]c3ccc(Cl)cc23)c1` (racemic), the CC50 in data set [1] was more than 47.4 µM. Further, in data set [2], the half-maximal effective concentration (EC50) was determined as 0.133 µM. For the same molecule, the selectivity ratio in [3] was more than 359.
Consider `Cc1cc(C)cc(S(=O)(=O)c2c(C(=O)NCC(=O)N[C@H](C)c3ccncc3)[nH]c3ccc(Cl)cc23)c1`, for which the EC50 in data set [2] amounted to 0.0007 µM; in data set [4], 0.152 µM; in data set [5], 0.00571 µM; in [6], 3.27 µM; in data set [7], 12.2 µM.

The values above are taken from ChEMBL document CHEMBL4038304, “Chiral Indolylarylsulfone Non-Nucleoside Reverse Transcriptase Inhibitors as New Potent and Broad Spectrum Anti-HIV-1 Agents” (J Med Chem, 2017).
